# ChEMBL document CHEMBL3627671, “Novel derivatives of nitro-substituted salicylic acids: Synthesis, antimicrobial activity and cytotoxicity” (Bioorg Med Chem, 2015)
# Legend:
# Type in all cases: functional
# [1] = system: Klebsiella pneumoniae; assay: Antibacterial activity against ESBL-positive Klebsiella pneumoniae J 14368/08 after 48 hrs by microdilution broth method; conditions: J 14368/08, 48 h
# Method in brief: (§1)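 Mueller-Hinton broth microdilution (modified M07-A07), pH 7.4 (±0.2). Compounds dissolved in DMSO, tested at final 500 to 0.49 µmol/L. Inoculum in sterile water matched to 0.5 McFarland. Incubated in the dark, humid atmosphere, 35 °C, read at 24 and 48 h visually and at 540 nm. MIC taken as ≥95% growth reduction (IC95) versus control.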
# [2] = system: Klebsiella pneumoniae; assay: Antibacterial activity against ESBL-positive Klebsiella pneumoniae J 14368/08 after 24 hrs by microdilution broth method; conditions: J 14368/08, 24 h; method in brief: as §1
# [3] = system: Trichosporon asahii; assay: Antifungal activity against Trichosporon asahii 1188 after 24 hrs by microdilution broth method; conditions: Trichosporon asahii, 1188, 24 h
# Method in brief: (§2)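 CLSI M27-A3 broth microdilution in RPMI 1640 with glutamine, buffered to pH 7.0 with MOPS; DMSO diluent. Yeast inoculum 5 × 10^3 ± 0.2 CFU/mL. Moulds grown on Sabouraud agar 3–10 days before spore harvest, final inoculum 0.5-5 × 10^4 CFU/mL, checked in a Bürker chamber. Incubated dark, humid, 35 °C, read at 24 and 48 h visually and at 540 nm. MIC taken as ≥80% (yeasts) or ≥50% (filamentous) growth reduction versus control.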
# [4] = system: Pseudomonas aeruginosa; assay: Antibacterial activity against Pseudomonas aeruginosa CCM 1961 after 48 hrs by microdilution broth method; conditions: CCM 1961, 48 h; method in brief: as §1
# [5] = system: Enterococcus sp.; assay: Antibacterial activity against Enterococcus sp. J 14365/08 after 24 hrs by microdilution broth method; conditions: J 14365/08, 24 h; method in brief: as §1
# [6] = system: Mycobacterium avium; assay: Antimycobacterial activity against Mycobacterium avium 330/80 after 14 days; conditions: 330/80, 336 h
# [7] = system: Trichophyton mentagrophytes; assay: Antifungal activity against Trichophyton mentagrophytes 445 after 24 hrs by microdilution broth method; conditions: Trichophyton mentagrophytes, 445, 24 h
# [8] = system: Candida tropicalis; assay: Antifungal activity against Candida tropicalis 156 after 24 hrs by microdilution broth method; conditions: Candida tropicalis, 156, 24 h; method in brief: as §2
# [9] = system: Aspergillus fumigatus; assay: Antifungal activity against Aspergillus fumigatus 231 after 24 hrs by microdilution broth method; conditions: Aspergillus fumigatus, 231, 24 h; method in brief: as §2
# [10] = system: Candida tropicalis; assay: Antifungal activity against Candida tropicalis 156 after 48 hrs by microdilution broth method; conditions: Candida tropicalis, 156, 48 h; method in brief: as §2
# [11] = system: Nakaseomyces glabratus; assay: Antifungal activity against Candida glabrata 20/I after 24 hrs by microdilution broth method; method in brief: as §2
# [12] = system: Pichia kudriavzevii; assay: Antifungal activity against Candida krusei E28 after 24 hrs by microdilution broth method; conditions: E28, 24 h; method in brief: as §2
# [13] = system: Staphylococcus aureus; assay: Antibacterial activity against methicillin-resistant Staphylococcus aureus H 5996/08 after 48 hrs by microdilution broth method; conditions: H 5996/08, 48 h
# [14] = system: Lichtheimia corymbifera; assay: Antifungal activity against Absidia corymbifera 272 after 48 hrs by microdilution broth method; conditions: Lichtheimia corymbifera, 272, 48 h; method in brief: as §2
# [15] = system: Aspergillus fumigatus; assay: Antifungal activity against Aspergillus fumigatus 231 after 48 hrs by microdilution broth method; conditions: Aspergillus fumigatus, 231, 48 h; method in brief: as §2
# [16] = system: Lichtheimia corymbifera; assay: Antifungal activity against Absidia corymbifera 272 after 24 hrs by microdilution broth method; conditions: Lichtheimia corymbifera, 272, 24 h; method in brief: as §2
# [17] = system: Candida albicans; assay: Antifungal activity against Candida albicans ATCC 44859 after 24 hrs by microdilution broth method; conditions: ATCC 44859, 24 h; method in brief: as §2
# [18] = system: Pichia kudriavzevii; assay: Antifungal activity against Candida krusei E28 after 48 hrs by microdilution broth method; conditions: E28, 48 h; method in brief: as §2
# [19] = system: Mycobacterium kansasii; assay: Antimycobacterial activity against Mycobacterium kansasii 6509/96 after 7 days; conditions: 6509/96, 168 h
# Method in brief: (§3)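 Šula's semisynthetic medium micromethod at 37 °C, read after 7, 14 and 21 days. The 1.0 McFarland suspension was diluted 10^-4. MIC determined. 6509/96 is a clinical isolate.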
# [20] = system: Mycobacterium kansasii; assay: Antimycobacterial activity against Mycobacterium kansasii 235/80 after 7 days; conditions: 235/80, 168 h; method in brief: as §3
# [21] = system: Mycobacterium kansasii; assay: Antimycobacterial activity against Mycobacterium kansasii 235/80 after 21 days; conditions: 235/80, 504 h; method in brief: as §3
# [22] = system: Mycobacterium tuberculosis; assay: Antimycobacterial activity against Mycobacterium tuberculosis H37Rv 331/88 after 21 days; conditions: H37Rv 331/88, 504 h
# [23] = system: Staphylococcus aureus; assay: Antibacterial activity against Staphylococcus aureus CCM 4516/08 after 48 hrs by microdilution broth method; conditions: CCM 4516/08, 48 h
# [24] = system: Mycobacterium avium; assay: Antimycobacterial activity against Mycobacterium avium 330/80 after 21 days; conditions: 330/80, 504 h
# [25] = system: Pseudomonas aeruginosa; assay: Antibacterial activity against Pseudomonas aeruginosa CCM 1961 after 24 hrs by microdilution broth method; conditions: CCM 1961, 24 h; method in brief: as §1
# [26] = system: Candida albicans; assay: Antifungal activity against Candida albicans ATCC 44859 after 48 hrs by microdilution broth method; conditions: ATCC 44859, 48 h; method in brief: as §2
# [27] = system: Trichophyton mentagrophytes; assay: Antifungal activity against Trichophyton mentagrophytes 445 after 48 hrs by microdilution broth method; conditions: Trichophyton mentagrophytes, 445, 48 h
# [28] = system: Staphylococcus aureus; assay: Antibacterial activity against methicillin-resistant Staphylococcus aureus H 5996/08 after 24 hrs by microdilution broth method; conditions: H 5996/08, 24 h
# [29] = system: Mycobacterium tuberculosis; assay: Antimycobacterial activity against Mycobacterium tuberculosis H37Rv 331/88 after 14 days; conditions: H37Rv 331/88, 336 h
# [30] = system: Staphylococcus aureus; assay: Antibacterial activity against Staphylococcus aureus CCM 4516/08 after 24 hrs by microdilution broth method; conditions: CCM 4516/08, 24 h
# [31] = system: Escherichia coli; assay: Antibacterial activity against Escherichia coli CCM4517 after 24 hrs by microdilution broth method; conditions: CCM4517, 24 h; method in brief: as §1
# [32] = system: Staphylococcus epidermidis; assay: Antibacterial activity against Staphylococcus epidermidis H 6966/08 after 48 hrs by microdilution broth method; conditions: H 6966/08, 48 h; method in brief: as §1
# [33] = system: Escherichia coli; assay: Antibacterial activity against Escherichia coli CCM4517 after 48 hrs by microdilution broth method; conditions: CCM4517, 48 h; method in brief: as §1
# [34] = system: Mycobacterium kansasii; assay: Antimycobacterial activity against Mycobacterium kansasii 6509/96 after 21 days; conditions: 6509/96, 504 h; method in brief: as §3
# [35] = system: Trichosporon asahii; assay: Antifungal activity against Trichosporon asahii 1188 after 48 hrs by microdilution broth method; conditions: Trichosporon asahii, 1188, 48 h; method in brief: as §2
# [36] = system: Enterococcus sp.; assay: Antibacterial activity against Enterococcus sp. J 14365/08 after 48 hrs by microdilution broth method; conditions: J 14365/08, 48 h; method in brief: as §1
# [37] = system: Klebsiella pneumoniae; assay: Antibacterial activity against Klebsiella pneumoniae D 11750/08 after 24 hrs by microdilution broth method; conditions: D 11750/08, 24 h; method in brief: as §1
# [38] = system: Staphylococcus epidermidis; assay: Antibacterial activity against Staphylococcus epidermidis H 6966/08 after 24 hrs by microdilution broth method; conditions: H 6966/08, 24 h; method in brief: as §1
# [39] = system: Klebsiella pneumoniae; assay: Antibacterial activity against Klebsiella pneumoniae D 11750/08 after 48 hrs by microdilution broth method; conditions: D 11750/08, 48 h; method in brief: as §1
# [40] = system: Mycobacterium kansasii; assay: Antimycobacterial activity against Mycobacterium kansasii 235/80 after 14 days; conditions: 235/80, 336 h; method in brief: as §3
# [41] = system: Nakaseomyces glabratus; assay: Antifungal activity against Candida glabrata 20/I after 48 hrs by microdilution broth method; method in brief: as §2
# [42] = system: Mycobacterium kansasii; assay: Antimycobacterial activity against Mycobacterium kansasii 6509/96 after 14 days; conditions: 6509/96, 336 h; method in brief: as §3
smiles,measurement,setting,value
O=C(Nc1cccc(I)c1)c1ccc([N+](=O)[O-])cc1O,MIC,[1],> 500 µM
same,MIC,[2],> 500 µM
same,MIC,[3],> 500 µM
same,MIC,[4],> 500 µM
same,MIC,[5],> 500 µM
same,MIC,[6],32 µM
same,MIC,[7],> 500 µM
same,MIC,[8],> 500 µM
same,MIC,[9],> 500 µM
same,MIC,[10],> 500 µM
same,MIC,[11],> 500 µM
same,MIC,[12],> 500 µM
same,MIC,[13],3.9 µM
same,MIC,[14],> 500 µM
same,MIC,[15],> 500 µM
same,MIC,[16],> 500 µM
same,MIC,[17],> 500 µM
same,MIC,[18],> 500 µM
same,MIC,[19],16 µM
same,MIC,[20],8 µM
same,MIC,[21],16 µM
same,MIC,[22],16 µM
same,MIC,[23],3.9 µM
same,MIC,[24],62.5 µM
same,MIC,[25],> 500 µM
same,MIC,[26],> 500 µM
same,MIC,[27],> 500 µM
same,MIC,[28],3.9 µM
same,MIC,[29],16 µM
same,MIC,[30],3.9 µM
same,MIC,[31],> 500 µM
same,MIC,[32],15.6 µM
same,MIC,[33],> 500 µM
same,MIC,[34],16 µM
same,MIC,[35],> 500 µM
same,MIC,[36],> 500 µM
same,MIC,[37],> 500 µM
same,MIC,[38],15.6 µM
same,MIC,[39],> 500 µM
same,MIC,[40],16 µM
same,MIC,[41],> 500 µM
same,MIC,[42],16 µM
O=C(Nc1cccc([N+](=O)[O-])c1)c1ccc([N+](=O)[O-])cc1O,MIC,[1],> 250 µM
same,MIC,[2],> 250 µM
same,MIC,[3],> 250 µM
same,MIC,[4],> 250 µM
same,MIC,[5],> 250 µM
same,MIC,[6],125 µM
same,MIC,[7],> 250 µM
same,MIC,[8],> 250 µM
same,MIC,[9],> 250 µM
same,MIC,[10],> 250 µM
same,MIC,[11],> 250 µM
same,MIC,[12],> 250 µM
same,MIC,[13],125 µM
same,MIC,[14],> 250 µM
same,MIC,[15],> 250 µM
same,MIC,[16],> 250 µM
same,MIC,[17],> 250 µM
same,MIC,[18],> 250 µM
same,MIC,[19],32 µM
same,MIC,[20],32 µM
same,MIC,[21],62.5 µM
same,MIC,[22],32 µM
same,MIC,[23],62.5 µM
same,MIC,[24],125 µM
same,MIC,[25],> 250 µM
same,MIC,[26],> 250 µM
same,MIC,[27],> 250 µM
same,MIC,[28],125 µM
same,MIC,[29],32 µM
same,MIC,[30],62.5 µM
same,MIC,[31],> 250 µM
same,MIC,[32],62.5 µM
same,MIC,[33],> 250 µM
same,MIC,[34],32 µM
same,MIC,[35],> 250 µM
same,MIC,[36],> 250 µM
same,MIC,[37],> 250 µM
same,MIC,[38],31.2 µM
same,MIC,[39],> 250 µM
same,MIC,[40],32 µM
same,MIC,[41],> 250 µM
same,MIC,[42],32 µM
O=C(Nc1ccc([N+](=O)[O-])cc1)c1cc([N+](=O)[O-])ccc1O,MIC,[1],> 500 µM
same,MIC,[2],> 500 µM
same,MIC,[3],> 500 µM
same,MIC,[4],> 500 µM
same,MIC,[5],> 500 µM
same,MIC,[6],250 µM
same,MIC,[7],> 500 µM
same,MIC,[8],> 500 µM
same,MIC,[9],> 500 µM
same,MIC,[10],> 500 µM
same,MIC,[11],> 500 µM
same,MIC,[12],> 500 µM
same,MIC,[13],250 µM
same,MIC,[14],> 500 µM
same,MIC,[15],> 500 µM
same,MIC,[16],> 500 µM
same,MIC,[17],> 500 µM
same,MIC,[18],> 500 µM
same,MIC,[19],62.5 µM
same,MIC,[20],16 µM
same,MIC,[21],125 µM
same,MIC,[22],125 µM
same,MIC,[23],250 µM
same,MIC,[24],250 µM
same,MIC,[25],> 500 µM
same,MIC,[26],> 500 µM
same,MIC,[27],> 500 µM
same,MIC,[28],250 µM
same,MIC,[29],62.5 µM
same,MIC,[30],250 µM
same,MIC,[31],> 500 µM
same,MIC,[32],500 µM
same,MIC,[33],> 500 µM
same,MIC,[34],125 µM
same,MIC,[35],> 500 µM
same,MIC,[36],> 500 µM
same,MIC,[37],> 500 µM
same,MIC,[38],500 µM
same,MIC,[39],> 500 µM
same,MIC,[40],62.5 µM
same,MIC,[41],> 500 µM
same,MIC,[42],125 µM
